Screens (PubChem)
Runt-CBFb FRET: blocks binding of human RUNX1 Runt domain to CBFb; actives 0.46% (n = 220,000); Q01196+Q13951; inhibition, % at 20 µM; AID 1496; Cerulean-Runt/Venus-CBFb FRET ratio 530/480, 1 h;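 active means inhibition over about 50% at 20 µM in the single-dose screen, limit read from the data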;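 further: 0% = DMSO wells and 100% = excess unlabeled CBFb competitor control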
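Assay system: Cerulean-tagged RUNX1 Runt domain (FRET donor) fusion protein / Amount: 100 nM each of Venus-CBFb and Cerulean-Runt domain / Medium: Tris buffer pH 7.5 with salts and BSA / Also added: Venus-CBFb 100 nM / Schedule: 1 h complex formation plus 1 h compound treatment, room temperature / Signal: FRET fluorescence / Read-out: loss of energy transfer signal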
CaV13 ICDI inh: Primary screen for inhibitors of IQ motif and Ca2+-dependent inactivation inhibitor domain binding in CACNA1D, Förster resonance energy transfer in living cells, …; HEK cells, CFP/YFP FRET ICDI-IQ, plate reader, 10 min; percent FRET-ratio fall versus neutral wells; inhibition, % at 12.3 µM; actives 0.098% (n = 340,000); AID 743397;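 active means mean replicate inhibition of at least 30% and at least 1% of replicates passing that level; inconclusive means only one of the two criteria is met; inactive means neither criterion is met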;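 further: 0% = median of the neutral control wells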
Hck-Nef inh: human Hck-Nef kinase inhibition | P08631 | Recombinant Hck-YEEI plus Nef, Z-Lyte FRET kinase assay | inhibition, % at 20 µM | actives 0.68% (n = 220,000) | AID 463187;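 active means Hck-Nef kinase inhibition above about 50%, limit read from the data; inactive means inhibition below that limit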;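 further: 0% = DMSO with Hck plus Nef and 100% = Hck alone without Nef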
Target sequence (P08631 whole entry, looked up): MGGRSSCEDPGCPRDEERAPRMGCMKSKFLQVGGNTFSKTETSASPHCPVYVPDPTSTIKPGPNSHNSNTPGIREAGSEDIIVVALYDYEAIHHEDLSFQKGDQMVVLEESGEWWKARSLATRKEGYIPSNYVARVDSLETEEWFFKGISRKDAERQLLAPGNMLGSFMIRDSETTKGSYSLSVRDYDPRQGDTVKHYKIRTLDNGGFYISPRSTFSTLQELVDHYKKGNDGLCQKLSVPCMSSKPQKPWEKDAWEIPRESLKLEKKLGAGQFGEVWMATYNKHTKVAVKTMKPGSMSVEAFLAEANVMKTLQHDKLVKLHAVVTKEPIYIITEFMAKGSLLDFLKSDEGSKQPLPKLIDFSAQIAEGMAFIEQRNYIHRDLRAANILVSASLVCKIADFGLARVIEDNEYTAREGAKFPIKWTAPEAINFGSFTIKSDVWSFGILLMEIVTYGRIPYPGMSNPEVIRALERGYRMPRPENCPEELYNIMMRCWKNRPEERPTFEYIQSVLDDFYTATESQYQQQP
RanGTP-Imp inh: disruptors of Ran-importin-beta complex formation – biochemical, FRET, CFP-Ran, YFP-importin-beta, homogeneous, primary screen | AID 2216 | inhibition, % (concentration not given with the values) | cell-free CFP-Ran/YFP-importin-beta FRET ratio | actives 1.1% (n = 300,000);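 active means more than half of the replicate wells show a fall in the fluorescence ratio signal beyond about 16%, limit read from the data, passing the limit was not always enough; inconclusive means exactly half of the replicate wells pass the set limit; inactive means fewer than half of replicates pass the limit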;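 further: 0% = DMSO wells and 100% = Ran loaded with GDP instead of GTP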
Runt-SMMHC FRET: inhibitors of human RUNX1 Runt domain binding to CBFb-SMMHC | Q01196+Q13951 | Cerulean-Runt/Venus-CBFb-SMMHC FRET ratio 530/480, 1 h | inhibition, % at 20 µM | actives 0.74% (n = 220,000) | AID 1434;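 active means mean inhibition across duplicate retests at 20 µM reaching about 50%, limit read from the data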;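 further: 0% = DMSO wells and 100% = wells with excess untagged CBFb-SMMHC; inhibitors lower the FRET ratio by blocking Runt binding to CBFb-SMMHC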
Hck-Nef confirm: confirmation of Hck-Nef kinase inhibitors; Recombinant Hck-YEEI:Nef, Z-Lyte FRET kinase assay; calls only at 10 µM; actives 28% (n = 1,300); shares compounds with Hck-Nef inh;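 active means average inhibition of at least 50%, with Z-scores no higher than 3 in both the phospho-tyrosine peptide and fluorescence counterscreens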
Active calls of the source: *; i = inactive; u = inconclusive; x = no result shown; + = active, no number. The list is not random: actives were taken first. Their share in the collection is about 1.5%.

SMILES	Runt-CBFb FRET	CaV13 ICDI inh	Hck-Nef inh	RanGTP-Imp inh	Runt-SMMHC FRET	Hck-Nef confirm
O=c1cc(C(F)(F)F)[nH]c2ccccc12	0	-4	50*	-3	4	i
CC1=CC(=O)c2c(O)ccc(O)c2C1=O	11	x	60*	x	-42	+
Cc1cccn2c(=O)c(/C=C(\C#N)S(=O)(=O)c3ccccc3)c(N3CCC(C(N)=O)CC3)nc12	-7	-9	0	10	-14	x
CN=Cc1sc2ccccc2c1O	28	-7	2	13	54	x
COc1ccc(/C=N/Nc2cc(N3CCCC3)nc(N3CCCC3)n2)cc1	1	-2	16	60*	-3	x
CC1CCOC(c2coc3ccccc3c2=O)O1 (stereo unspecified)	0	-4	5	-2	-6	x
COc1ccc(C(=O)NC2CC2)cc1OC1CCN(Cc2ccc(Cl)cc2)CC1	x	x	x	0	x	x
Cc1occc1C(=O)N(C)Cc1nc(-c2ccccc2)no1	x	-4	x	1	x	x
Cc1cccc2cc3c(NC(=O)CC(C)C)nn(C)c3nc12	27	x	19	10	48	x
O=C1OC(/C=C/c2ccccc2)=NC/1=C\c1cccnc1	-1	-5	82*	-2	-2	+
Cc1ccc(-c2ccc(/C=N/NC(=O)Cc3nnc(N)s3)o2)cc1Cl	8	-1	28	-3	2	x
O=C(N=Nc1c(O)[nH]c2ccc(Br)cc12)c1cc(-c2cccs2)nc2ccccc12	3	-2	163*	7	-7	i
CC(=O)Nc1ccc(N2C(=O)c3ccc(C(=O)Nc4nnc(SCc5ccc(F)cc5)s4)cc3C2=O)cc1	-7	-5	86*	-1	-9	i
CCCNc1c(NS(=O)(=O)c2cccc(C#N)c2)c(=O)oc2ccccc12	x	-7	x	5	x	x
c1ccc(-c2nccc(-c3ccc(-n4cnc5ccccc54)cc3)n2)cc1	-3	-4	102*	-6	-4	i
c1ccc2c(N3CCCCC3)nc(N3CCCCC3)nc2c1	-1	-4	8	6	-7	x
CC1=NNC(=O)/C1=C\c1cn(-c2ccccc2)nc1-c1ccc(Cl)cc1	-4	-9	60*	0	-12	+
FC(F)(F)c1cc(-c2ccco2)nc(NCc2ccccc2)n1	1	-5	1	2	-4	x
N=c1c(S(=O)(=O)c2ccc(Br)cc2)cc2c(=O)n3ccccc3nc2n1C1CCCC1	x	-3	x	69*	x	x
Oc1ccc(/C=N/Nc2nccnc2Cl)cc1	0	-4	-2	2	-4	x
Cc1nn(C)c(C)c1NC(=O)CSc1nc(-c2ccccc2Cl)nc2c1cnn2-c1ccccc1	-1	-4	83*	-4	7	i
CC(=O)c1c(N2CCN(c3ccc(F)cc3)CC2)nc(=S)n(Cc2ccccc2)c1C	0	-21	3	12	1	x
COc1nc(N)c(S(=O)(=O)c2ccc(C)cc2)cc1C#N	10	-9	1	5	24	x
CCOc1cc(C#N)c(NC(=O)Cn2nnc3ccccc32)cc1OCC	-2	-4	3	-2	3	x
COc1ccc(-n2nc3c(N)n[nH]c3cc2=O)cc1	-6	-3	5	-14	-20	x
COc1cc(-c2cc(=O)c3c(O)cc(O)cc3o2)ccc1O	-20	x	54*	10	-77	i
Cc1ccccc1C(=O)Nc1nc(-c2cccnc2)cs1	9	-7	51*	-1	-3	+
CCCCn1c(=NC(=O)c2cccnc2)c(C#N)cc2c(=O)n3cccc(C)c3nc21	124*	-3	10	107*	58*	x
